Test results: ChEMBL document CHEMBL5724801, “EUbOPEN Chemogenomics Library - Multiplex” (2024)
Several values for one entry are separate records, joined by “and”; a condition that tells them apart may be missing. Equal entries are not always repeated.

Tested on: U2OS
Assay: Multiplex assay against U2OS
Format: toxicity, cell-based
Settings: human
In short: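 Imaging took place on a CQ1 microscope at 37°C and 5% CO2 once compound had been added to live cells stained at seeding with Hoechst33342, BioTracker Green Microtubule Cytoskeleton Dye, MitoTracker Red and Annexin V Alexa Fluor 680. CellPathfinder machine-learning gating classed cells as Hoechst high-intensity objects or normal cells, classed normal cells as having healthy, pyknosed or fragmented nuclei, and classed pyknosed cells as mitotic or apoptotic. Tubulin, mitochondrial-mass and membrane-permeability phenotypes are per cents of the healthy-nucleus cells.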

[1] = 12 h, 1 µM, compound concentration 1 uM
[2] = 12 h, 10 µM, compound concentration 10 uM
[3] = 24 h, 1 µM, compound concentration 1 uM
[4] = 24 h, 10 µM, compound concentration 10 uM
[5] = 48 h, 1 µM, compound concentration 1 uM
[6] = 48 h, 10 µM, compound concentration 10 uM

## Cc1cc(=O)n(C)c2cc(N3C(=O)CC[C@H](NS(=O)(=O)CC(C)C)[C@H]3c3ccc(Cl)cc3)ccc12
[1]
  Population Apoptotic (%): 87% and 63%
  Population Fragmented Nuclei (%): 24% and 21%
  Population Healthy Nuclei (%): 66% and 68%
  Population Hoechst High Intensity Objects (%): 3% and 1%
  Population Membrane Permeable-Phenotype (%): 3% and 2%
  Population Mitochondria Different-Phenotype (%): 1% and 2%
  Population Mitotic Cells (%): 12% and 36%
  Population Normal (%): 96% and 98%
  Population Pyknosed Nuclei (%): 9% and 10%
  Population Tubulin-Different-Phenotype (%): 1%
  Total Cell Count: 263 and 110
[2]
  Population Apoptotic (%): 57%
  Population Fragmented Nuclei (%): 21% and 16%
  Population Healthy Nuclei (%): 55% and 60%
  Population Hoechst High Intensity Objects (%): 5% and 3%
  Population Membrane Permeable-Phenotype (%): 63% and 35%
  Population Mitochondria Different-Phenotype (%): 44% and 68%
  Population Mitotic Cells (%): 42%
  Population Normal (%): 94% and 96%
  Population Pyknosed Nuclei (%): 23%
  Population Tubulin-Different-Phenotype (%): 65% and 60%
  Total Cell Count: 240 and 83
[3]
  Population Apoptotic (%): 74% and 82%
  Population Fragmented Nuclei (%): 20% and 18%
  Population Healthy Nuclei (%): 68% and 69%
  Population Hoechst High Intensity Objects (%): 3% and 1%
  Population Membrane Permeable-Phenotype (%): 6% and 9%
  Population Mitochondria Different-Phenotype (%): 3% and 2%
  Population Mitotic Cells (%): 25% and 17%
  Population Normal (%): 96% and 98%
  Population Pyknosed Nuclei (%): 11%
  Population Tubulin-Different-Phenotype (%): 4% and 6%
  Total Cell Count: 322 and 146
[4]
  Population Apoptotic (%): 71% and 81%
  Population Fragmented Nuclei (%): 20% and 26%
  Population Healthy Nuclei (%): 56% and 62%
  Population Hoechst High Intensity Objects (%): 5% and 2%
  Population Membrane Permeable-Phenotype (%): 25% and 36%
  Population Mitochondria Different-Phenotype (%): 40% and 59%
  Population Mitotic Cells (%): 28% and 18%
  Population Normal (%): 94% and 97%
  Population Pyknosed Nuclei (%): 23% and 10%
  Population Tubulin-Different-Phenotype (%): 28% and 50%
  Total Cell Count: 262 and 108
[5]
  Population Apoptotic (%): 77% and 95%
  Population Fragmented Nuclei (%): 14% and 15%
  Population Healthy Nuclei (%): 73%
  Population Hoechst High Intensity Objects (%): 1%
  Population Membrane Permeable-Phenotype (%): 4% and 6%
  Population Mitochondria Different-Phenotype (%): 3% and 5%
  Population Normal (%): 98%
  Population Pyknosed Nuclei (%): 11% and 10%
  Population Tubulin-Different-Phenotype (%): 2% and 4%
  Total Cell Count: 508 and 199
[6]
  Population Apoptotic (%): 84% and 71%
  Population Fragmented Nuclei (%): 25% and 21%
  Population Healthy Nuclei (%): 51% and 60%
  Population Hoechst High Intensity Objects (%): 6% and 5%
  Population Membrane Permeable-Phenotype (%): 15% and 30%
  Population Mitochondria Different-Phenotype (%): 15% and 35%
  Population Mitotic Cells (%): 15% and 28%
  Population Normal (%): 93% and 94%
  Population Pyknosed Nuclei (%): 22% and 18%
  Population Tubulin-Different-Phenotype (%): 10% and 23%
  Total Cell Count: 331 and 120

## Cc1ccc(OCC(O)C(C)NC(C)C)c2c1CCC2.Cl (stereo not given)
[1]
  Population Apoptotic (%): 63% and 90%
  Population Fragmented Nuclei (%): 19% and 11%
  Population Healthy Nuclei (%): 66% and 79%
  Population Hoechst High Intensity Objects (%): 2% and 1%
  Population Membrane Permeable-Phenotype (%): 8% and 7%
  Population Mitochondria Different-Phenotype (%): 3% and 2%
  Population Normal (%): 97% and 98%
  Population Pyknosed Nuclei (%): 13% and 8%
  Population Tubulin-Different-Phenotype (%): 4% and 2%
  Total Cell Count: 222 and 129
[2]
  Population Apoptotic (%): 61% and 80%
  Population Fragmented Nuclei (%): 30% and 11%
  Population Healthy Nuclei (%): 52% and 81%
  Population Hoechst High Intensity Objects (%): 5% and 0%
  Population Membrane Permeable-Phenotype (%): 14% and 9%
  Population Mitochondria Different-Phenotype (%): 17% and 22%
  Population Mitotic Cells (%): 38% and 20%
  Population Normal (%): 94% and 99%
  Population Pyknosed Nuclei (%): 16% and 7%
  Population Tubulin-Different-Phenotype (%): 8% and 9%
  Total Cell Count: 215 and 137
[3]
  Population Apoptotic (%): 88% and 93%
  Population Fragmented Nuclei (%): 14% and 15%
  Population Healthy Nuclei (%): 75% and 73%
  Population Hoechst High Intensity Objects (%): 0% and 1%
  Population Membrane Permeable-Phenotype (%): 5% and 3%
  Population Mitochondria Different-Phenotype (%): 3% and 5%
  Population Mitotic Cells (%): 11% and 6%
  Population Normal (%): 100% and 98%
  Population Pyknosed Nuclei (%): 10%
  Population Tubulin-Different-Phenotype (%): 4% and 0%
  Total Cell Count: 255 and 155
[4]
  Population Apoptotic (%): 82% and 92%
  Population Fragmented Nuclei (%): 26% and 14%
  Population Healthy Nuclei (%): 56% and 77%
  Population Hoechst High Intensity Objects (%): 3% and 2%
  Population Membrane Permeable-Phenotype (%): 10% and 12%
  Population Mitochondria Different-Phenotype (%): 17% and 11%
  Population Mitotic Cells (%): 17% and 7%
  Population Normal (%): 96% and 97%
  Population Pyknosed Nuclei (%): 17% and 8%
  Population Tubulin-Different-Phenotype (%): 4% and 6%
  Total Cell Count: 230 and 172
[5]
  Population Apoptotic (%): 88% and 80%
  Population Fragmented Nuclei (%): 14% and 20%
  Population Healthy Nuclei (%): 73% and 69%
  Population Hoechst High Intensity Objects (%): 0% and 2%
  Population Membrane Permeable-Phenotype (%): 6% and 5%
  Population Mitochondria Different-Phenotype (%): 4% and 3%
  Population Mitotic Cells (%): 11% and 20%
  Population Normal (%): 99% and 97%
  Population Pyknosed Nuclei (%): 12% and 10%
  Population Tubulin-Different-Phenotype (%): 3% and 2%
  Total Cell Count: 377 and 202
[6]
  Population Apoptotic (%): 82% and 77%
  Population Fragmented Nuclei (%): 23% and 15%
  Population Healthy Nuclei (%): 63% and 73%
  Population Hoechst High Intensity Objects (%): 4% and 0%
  Population Membrane Permeable-Phenotype (%): 12% and 7%
  Population Mitochondria Different-Phenotype (%): 12% and 4%
  Population Mitotic Cells (%): 17% and 22%
  Population Normal (%): 95% and 99%
  Population Pyknosed Nuclei (%): 13% and 11%
  Population Tubulin-Different-Phenotype (%): 6% and 3%
  Total Cell Count: 306 and 246
